pIC50: −log10 of the molar value. Activity calls are given as the source filed them. The calls are words filed in the database; no cut-off is given here.
Tests used:
[1] = molecular target: T1, Prostaglandin G/H synthase 1 (Ovis aries, UniProt P05979); assay: Inhibition of ovine COX1 assessed as PGF2alpha production from PGH2 after 5 mins by enzyme immunoassay
T1 sequence (P05979 whole entry): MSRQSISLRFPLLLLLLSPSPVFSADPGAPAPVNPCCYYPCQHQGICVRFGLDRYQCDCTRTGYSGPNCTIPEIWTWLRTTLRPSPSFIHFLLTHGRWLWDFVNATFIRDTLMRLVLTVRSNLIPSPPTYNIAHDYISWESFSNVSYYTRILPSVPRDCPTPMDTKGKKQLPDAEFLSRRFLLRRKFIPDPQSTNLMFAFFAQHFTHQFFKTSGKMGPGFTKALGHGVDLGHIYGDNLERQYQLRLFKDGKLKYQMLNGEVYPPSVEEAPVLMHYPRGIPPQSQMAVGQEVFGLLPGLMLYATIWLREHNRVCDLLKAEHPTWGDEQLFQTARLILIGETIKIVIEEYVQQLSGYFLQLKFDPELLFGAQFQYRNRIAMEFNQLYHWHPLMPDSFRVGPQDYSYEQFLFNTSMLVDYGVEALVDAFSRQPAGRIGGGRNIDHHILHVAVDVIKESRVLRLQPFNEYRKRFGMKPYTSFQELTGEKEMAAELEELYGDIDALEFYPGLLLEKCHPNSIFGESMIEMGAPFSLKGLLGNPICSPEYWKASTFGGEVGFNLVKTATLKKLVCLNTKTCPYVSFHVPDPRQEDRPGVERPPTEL
Method in brief: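 Ovine COX-1 in reaction buffer with 2 mM phenol and heme, preincubated with six test concentrations (1 mL final) for 5 min at 37 °C. Arachidonic acid was then added and the reaction stopped with 1 M HCl after 2 min. Prostanoids were reduced with stannous chloride and quantified by competitive acetylcholinesterase-tracer EIA (Ellman's reagent, 410 nm). IC50 came from concentration–inhibition curves, duplicate determinations.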

Rattus norvegicus [2] = assay: Antiinflammatory activity in Sprague-Dawley rat assessed as inhibition of carrageenan-induced foot paw oedema at 200 mg/kg, ip after 2 hrs by plethysmometer analysis relative to control; type: functional; details: for inhibition in vivo at 200 mg/kg: route intraperitoneal
Method in brief: (§1)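 Male Sprague–Dawley rats (250 g), fasted at least 16 h with water available. Compounds were given i.p. as a 1 mL suspension in 0.5% methyl cellulose; controls received vehicle. Paw volume was read by water-displacement plethysmometer before treatment and 1 and 2 h after. Activity (%) = (1 − D/C) × 100, where D and C are paw-volume changes in treated and control rats; mean ± SEM, n = 4–6.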

Rattus norvegicus [3] = assay: Antiinflammatory activity in Sprague-Dawley rat assessed as inhibition of carrageenan-induced foot paw oedema at 200 mg/kg, ip after 1 hr by plethysmometer analysis relative to control; type: functional; details: for inhibition in vivo at 200 mg/kg: route intraperitoneal; method in brief: as §1
Rattus norvegicus [4] = assay: Antiinflammatory activity in Sprague-Dawley rat assessed as inhibition of carrageenan-induced foot paw oedema at 100 mg/kg, ip after 1 hr by plethysmometer analysis relative to control; type: functional; details: route intraperitoneal; method in brief: as §1
Rattus norvegicus [5] = assay: Antiinflammatory activity in ip dosed Sprague-Dawley rat assessed as inhibition of carrageenan-induced foot paw oedema after 2 hrs by plethysmometer analysis; type: functional
Method in brief: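 Rat carrageenan paw oedema: male Sprague–Dawley rats (250 g), fasted ≥16 h, dosed i.p. with a 1 mL suspension in 0.5% methyl cellulose. Paw swelling was measured by plethysmometer water displacement, and percent inhibition was taken against vehicle controls.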

Rattus norvegicus [6] = assay: Antiinflammatory activity in Sprague-Dawley rat assessed as inhibition of carrageenan-induced foot paw oedema at 100 mg/kg, ip after 2 hrs by plethysmometer analysis relative to control; type: functional; details: route intraperitoneal; method in brief: as §1
[7] = molecular target: T2, Prostaglandin G/H synthase 1 (Ovis aries) (UniProt P05979); assay: Inhibition of ovine COX1 assessed as PGF2alpha production from PGH2 at 100 uM after 5 mins by enzyme immunoassay
T2 sequence (whole entry): T1 sequence (P05979 whole entry)
Method in brief: (§2)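 Enzyme (ovine COX-1) with heme in buffer containing 2 mM phenol was preincubated with the test compound for 5 min at 37 °C, then given arachidonic acid for 2 min before quenching with 1 M HCl. Products were reduced with stannous chloride and measured by competitive PG-tracer EIA at 410 nm. Percent inhibition was calculated against control incubations.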

[8] = molecular target: T2, Prostaglandin G/H synthase 1 (Ovis aries); assay: Inhibition of ovine COX1 assessed as PGF2alpha production from PGH2 at 0.5 uM after 5 mins by enzyme immunoassay; method in brief: as §2

| Structure (SMILES) | pIC50 [1] | inhibition in vivo at 200 mg/kg (Rattus norvegicus [2]) [%] | inhibition in vivo at 200 mg/kg (Rattus norvegicus [3]) [%] | inhibition in vivo at 100 mg/kg (Rattus norvegicus [4]) [%] | ED50 (Rattus norvegicus [5]) [mg/kg] | inhibition in vivo at 100 mg/kg (Rattus norvegicus [6]) [%] | inhibition [7] [%] | inhibition [8] [%] | inhibition (Rattus norvegicus [2]) | inhibition (Rattus norvegicus [3]) |
| --- | --- | --- | --- | --- | --- | --- | --- | --- | --- | --- |
| FC(F)(F)C1=NN=C(c2ccc(Cl)cc2)/C1=N/Nc1ccc(Cl)cc1 | < 4.30 | 9.1 | 8.1 | – | – | – | – | – | – | – |
| O=C(/C=C/c1c(C(F)(F)F)nn(-c2ccccc2)c1-c1ccc(Cl)cc1)c1ccc(Cl)cc1 | < 4.30 | 4.4 | 1.5 | – | – | – | – | – | – | – |
| O=Cc1c(C(F)(F)F)nn(-c2ccccc2)c1-c1ccc(Cl)cc1 | < 4.30 | 59.1 | 75 | 24.1 | 190 | 40.3 | – | – | – | – |
| FC(F)(F)C1=NN=C(c2ccc(Cl)cc2)/C1=N/Nc1cc(C(F)(F)F)cc(C(F)(F)F)c1 | < 4.30 | 28.8 | 40.8 | 3.4 | – | 17.3 | – | – | – | – |
| O=C(/C=C/c1c(C(F)(F)F)nn(-c2ccccc2)c1-c1ccc(Cl)cc1)c1ccccc1 | < 4.30 | 2.6 | 1.8 | – | – | – | – | – | – | – |
| CCN1CCC(=O)/C(=C/c2c(C(F)(F)F)nn(-c3ccccc3)c2-c2ccc(Cl)cc2)C1 | < 4.30 | 89.7 | 80 | 41 | 120 | 64 | – | – | – | – |
| O=C1CCCC/C1=C\c1c(C(F)(F)F)nn(-c2ccccc2)c1-c1ccc(Cl)cc1 | < 4.30 | 23.9 | 33.7 | – | – | – | – | – | – | – |
| O=C(/C(=N\Nc1ccccc1Cl)C(=O)C(F)(F)F)c1ccc(Cl)cc1 | < 4.30 | 41.7 | 47.1 | 0 | 260 | 19.3 | 25 | 31 | – | – |
| O=C1CCC/C1=C\c1c(C(F)(F)F)nn(-c2ccccc2)c1-c1ccc(Cl)cc1 | < 4.30 | 82 | 80.7 | 37 | 118 | 67 | – | – | – | – |
| O=C(O)Cc1ccccc1Nc1c(Cl)cccc1Cl [DICLOFENAC SODIUM] | – | – | – | 88.5 | – | 89.5 | – | – | – | – |
| COc1ccc(N/N=C2/C(c3ccc(Cl)cc3)=NN=C2C(F)(F)F)cc1 | < 4.30 | – | – | – | – | – | – | – | inactive | inactive |
| O=C(/C(=N\Nc1ccc([N+](=O)[O-])cc1)C(=O)C(F)(F)F)c1ccc(Cl)cc1 | < 4.30 | 57.3 | 35.8 | 0 | 170 | 17.9 | 25 | 31 | – | – |
| CN1CCC(=O)/C(=C/c2c(C(F)(F)F)nn(-c3ccccc3)c2-c2ccc(Cl)cc2)C1 | < 4.30 | 20.3 | 6.7 | – | – | – | – | – | – | – |
| O=[N+]([O-])c1ccc(N/N=C2/C(c3ccc(Cl)cc3)=NN=C2C(F)(F)F)cc1 | < 4.30 | 7 | 4 | – | – | – | – | – | – | – |
| O=C(/C(=N\Nc1cc(C(F)(F)F)cc(C(F)(F)F)c1)C(=O)C(F)(F)F)c1ccc(Cl)cc1 | < 4.30 | 88.4 | 80 | 33 | 112 | 59 | – | – | – | – |
| O=C(/C(=N\Nc1ccc(Br)cc1)C(=O)C(F)(F)F)c1ccc(Cl)cc1 | < 4.30 | 33.8 | 35 | 0 | 280 | 13.9 | – | – | – | – |
| FC(F)(F)C1=NN=C(c2ccc(Cl)cc2)/C1=N/Nc1ccccc1Cl | < 4.30 | 15.1 | 38.4 | – | – | – | – | – | – | – |
| COc1ccc(N/N=C(\C(=O)c2ccc(Cl)cc2)C(=O)C(F)(F)F)cc1 | < 4.30 | 42.2 | 27.6 | 0 | 240 | 3.8 | 25 | 31 | – | – |
| FC(F)(F)C1=NN=C(c2ccc(Cl)cc2)/C1=N/Nc1ccc(Br)cc1 | < 4.30 | 52.1 | 26.3 | 17.5 | 180 | 31.3 | – | – | – | – |
| O=C(/C(=N\Nc1ccc(Cl)cc1)C(=O)C(F)(F)F)c1ccc(Cl)cc1 | < 4.30 | 35.2 | 26.7 | – | – | – | – | – | – | – |
